Laboratory results as given in ChEMBL document CHEMBL1125157, “Synthesis and biological evaluation of 14-alkoxymorphinans. 3. Extensive study on cyprodime-related compounds” (J Med Chem, 1990).
Active and inactive are the calls of the source. The rule behind the calls is not given here.

What was measured:
[1] = target: Mu-type opioid receptor (Homo sapiens) (UniProt P35372); assay: Agonist potency against mu opioid receptor expressed as the ratio of the ED40 concentrations of the normorphine and compound in guinea pig ileum; NA= No agonist activity detected; assay type: functional, tissue-based
Outline: (§1)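 Agonist activity tested on electrically stimulated isolated tissue twitch (mouse vas deferens and guinea pig ileum). ED40 is the concentration giving 40% inhibition of twitch height. Potency is given as the ratio of the ED40 of the reference agonist (normorphine, ethylketocyclazocine or DADLE) to that of the test compound. TS marks a curve too shallow to reach 40% inhibition. NA means no agonist activity was detected.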

[2] = target: Kappa-type opioid receptor (Mus musculus) (UniProt P33534); assay: Antagonistic activity (Ke) at Opioid receptor kappa 1 was determined against ethylketocyclazocine in the mouse vas deferens (MVD); assay type: functional, tissue-based
Outline: (§2)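 Mouse vas deferens antagonism was measured against normorphine (μ), ethylketocyclazocine (κ) or DADLE (δ in this tissue). Ke = [antagonist]/(DR − 1), where DR is the ratio of equiactive agonist concentrations with and without antagonist. Antagonist concentrations were chosen to give a dose ratio between 3 and 10 against the relevant agonist.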

[3] = target: Mu-type opioid receptor (Homo sapiens) (UniProt P35372); assay: Agonist potency against mu opioid receptor expressed as the ratio of the ED40 concentrations of the DADLE and compound in guinea pig ileum; NA= No agonist activity detected; assay type: functional, tissue-based; outline: as §1
[4] = target: Delta-type opioid receptor (Mus musculus) (UniProt P32300); assay: Antagonistic activity (Ke) at Opioid receptor delta 1 was determined against DADLE in the mouse vas deferens (MVD); assay type: functional, tissue-based; outline: as §2
[5] = target: Mu-type opioid receptor (Homo sapiens) (UniProt P35372); assay: Agonist potency against mu opioid receptor expressed as the ratio of the ED40 concentrations of the ethylketocyclazocin and compound in guinea pig ileum; assay type: functional, tissue-based; outline: as §1
[6] = target: T1, Opioid receptors; mu & delta (Homo sapiens) (UniProt P41143+P35372); assay: Selectivity ratio was determined using the Ke value of Opioid receptor delta 1 to that of Opioid receptor mu 1
Outline: (§3)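 Selectivity is the ratio of Ke values from mouse vas deferens antagonism, with Ke = [antagonist]/(DR − 1). DADLE gave the δ value, ethylketocyclazocine the κ value and normorphine the μ value. Antagonist concentrations gave a dose ratio of 3–10.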

[7] = target: Opioid receptors; mu & kappa (Homo sapiens) (UniProt P41145+P35372); assay: Selectivity ratio was determined using the Ke value of kappa receptor to that of mu receptor; outline: as §3
[8] = target: Mu-type opioid receptor (Mus musculus) (UniProt P42866); assay: Antagonistic activity (Ke) against nor-morphine and Opioid receptor mu 1 of mouse vas deferens assay; assay type: functional, tissue-based; outline: as §2
[9] = target: Delta-type opioid receptor (Mus musculus) (UniProt P32300); assay: Antagonistic activity (Ke) at Opioid receptor delta 1 was determined against DADLE in the mouse vas deferens (MVD) method.; assay type: functional, tissue-based; outline: as §2
[10] = target: Mu-type opioid receptor (Cavia porcellus) (UniProt P97266); assay: Agonist potency against Opioid receptor mu 1 expressed as the ratio of the ED40 concentrations of the ethylketocyclazocin and compound in guinea pig ileum; assay type: functional, tissue-based; outline: as §1
[11] = target: Mu-type opioid receptor (Mus musculus) (UniProt P42866); assay: Agonist potency against Opioid receptor mu 1 expressed as the ratio of the ED40 concentrations of the normorphine and compound in guinea pig ileum; assay type: functional, tissue-based; outline: as §1
[12] = target: Mu-type opioid receptor (Cavia porcellus) (UniProt P97266); assay: Agonist potency against Opioid receptor mu 1 expressed as the ratio of the ED40 concentrations of the DADLE and compound in guinea pig ileum […]; assay type: functional, tissue-based; outline: as §1
[13] = target: T1, Opioid receptors; mu & delta (Homo sapiens); assay: Selectivity ratio was determined using the Ke value of Opioid receptor delta 1 to that of mu receptor; outline: as §3
[14] = target: Mu-type opioid receptor (Homo sapiens) (UniProt P35372); assay: Agonist potency against mu opioid receptor expressed as the ratio of the ED40 concentrations of the DADLE and compound in guinea pig ileum; assay type: functional, tissue-based; outline: as §1
[15] = target: Mu-type opioid receptor (Cavia porcellus) (UniProt P97266); assay: Agonist potency against Opioid receptor mu 1 expressed as the ratio of the ED40 concentrations of the ethylketocyclazocin and compound in guinea pig ileum TS= Too shallow to estimate ED40; assay type: functional, tissue-based; outline: as §1
[16] = target: Mu-type opioid receptor (Homo sapiens) (UniProt P35372); assay: Agonist potency against mu opioid receptor expressed as the ratio of the ED40 concentrations of the normorphine and compound in guinea pig ileum; TS= Too shallow to estimate ED40; assay type: functional, tissue-based; outline: as §1
[17] = target: Mu-type opioid receptor (Mus musculus) (UniProt P42866); assay: (§4) Agonist potency against Opioid receptor mu 1 expressed as the ratio of the ED40 concentrations of the normorphine and compound in guinea pig ileum; NA= No agonist activity detected; assay type: functional, tissue-based; outline: as §1
[18] = target: Mu-type opioid receptor (Cavia porcellus) (UniProt P97266); assay: as §4; assay type: functional, tissue-based; outline: as §1
[19] = target: Mu-type opioid receptor (Homo sapiens) (UniProt P35372); assay: Agonist potency against mu opioid receptor expressed as the ratio of the ED40 concentrations of the ethylketocyclazocin and compound in guinea pig ileum TS= Too shallow to estimate ED40; assay type: functional, tissue-based; outline: as §1

Chain of Mu-type opioid receptor (Mus musculus) (P42866 whole entry): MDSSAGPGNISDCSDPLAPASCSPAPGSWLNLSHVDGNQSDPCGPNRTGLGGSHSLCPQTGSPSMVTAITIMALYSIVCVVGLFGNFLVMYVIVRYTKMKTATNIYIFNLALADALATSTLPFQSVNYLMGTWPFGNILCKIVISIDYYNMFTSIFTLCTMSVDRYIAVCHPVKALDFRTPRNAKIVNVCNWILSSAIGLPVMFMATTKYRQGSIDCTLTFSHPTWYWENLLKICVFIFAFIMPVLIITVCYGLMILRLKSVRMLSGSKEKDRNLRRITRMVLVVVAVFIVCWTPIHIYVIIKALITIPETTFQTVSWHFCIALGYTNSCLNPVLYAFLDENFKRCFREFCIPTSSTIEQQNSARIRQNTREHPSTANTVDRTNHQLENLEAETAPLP
Chain of Mu-type opioid receptor (Homo sapiens) (P35372 whole entry): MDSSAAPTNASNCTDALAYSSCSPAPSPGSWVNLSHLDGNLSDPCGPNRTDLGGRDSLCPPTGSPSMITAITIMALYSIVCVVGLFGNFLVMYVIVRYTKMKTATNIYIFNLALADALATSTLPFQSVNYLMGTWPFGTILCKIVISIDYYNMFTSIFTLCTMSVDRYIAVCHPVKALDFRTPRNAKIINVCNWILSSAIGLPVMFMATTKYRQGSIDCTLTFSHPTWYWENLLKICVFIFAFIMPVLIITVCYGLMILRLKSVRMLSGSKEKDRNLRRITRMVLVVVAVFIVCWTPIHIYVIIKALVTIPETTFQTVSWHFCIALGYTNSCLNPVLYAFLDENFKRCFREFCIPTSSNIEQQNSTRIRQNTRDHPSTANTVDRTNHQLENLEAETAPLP
T1 sequence (P35372 whole entry, looked up): as the sequence (P35372 whole entry) above
T1 sequence (P41143 whole entry, looked up): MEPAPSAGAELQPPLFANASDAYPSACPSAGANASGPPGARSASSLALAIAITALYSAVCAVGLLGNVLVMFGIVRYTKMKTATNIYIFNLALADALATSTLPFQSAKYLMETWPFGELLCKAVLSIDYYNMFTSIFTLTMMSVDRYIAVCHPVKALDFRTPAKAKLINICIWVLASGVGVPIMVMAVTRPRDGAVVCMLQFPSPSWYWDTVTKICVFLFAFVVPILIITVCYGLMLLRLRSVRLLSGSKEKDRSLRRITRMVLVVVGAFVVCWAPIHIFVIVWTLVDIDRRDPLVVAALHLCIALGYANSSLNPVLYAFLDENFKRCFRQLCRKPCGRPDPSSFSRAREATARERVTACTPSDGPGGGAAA
Chain of Opioid receptors; mu & kappa (Homo sapiens) (P35372 whole entry, looked up): as the sequence (P35372 whole entry) above
Chain of Opioid receptors; mu & kappa (Homo sapiens) (P41145 whole entry, looked up): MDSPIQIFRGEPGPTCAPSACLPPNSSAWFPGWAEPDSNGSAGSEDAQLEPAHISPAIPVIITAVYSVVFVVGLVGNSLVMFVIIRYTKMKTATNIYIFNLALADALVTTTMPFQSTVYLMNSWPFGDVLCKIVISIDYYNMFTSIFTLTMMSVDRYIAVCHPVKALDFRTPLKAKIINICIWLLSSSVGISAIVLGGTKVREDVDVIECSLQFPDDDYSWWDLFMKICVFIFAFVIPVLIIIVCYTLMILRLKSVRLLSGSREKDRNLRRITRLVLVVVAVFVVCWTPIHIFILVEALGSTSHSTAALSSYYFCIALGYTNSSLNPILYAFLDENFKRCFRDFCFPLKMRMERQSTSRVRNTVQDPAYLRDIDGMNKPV
Chain of Delta-type opioid receptor (Mus musculus) (P32300 whole entry): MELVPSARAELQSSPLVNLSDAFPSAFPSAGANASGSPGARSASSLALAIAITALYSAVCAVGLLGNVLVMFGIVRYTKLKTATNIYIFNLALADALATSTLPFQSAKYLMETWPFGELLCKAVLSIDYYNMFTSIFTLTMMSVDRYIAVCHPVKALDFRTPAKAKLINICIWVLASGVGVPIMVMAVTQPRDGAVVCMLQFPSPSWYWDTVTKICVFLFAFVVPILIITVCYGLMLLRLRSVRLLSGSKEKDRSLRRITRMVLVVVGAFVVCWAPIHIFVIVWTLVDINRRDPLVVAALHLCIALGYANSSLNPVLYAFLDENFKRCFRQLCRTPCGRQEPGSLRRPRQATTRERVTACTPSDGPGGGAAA
Chain of Kappa-type opioid receptor (Mus musculus) (P33534 whole entry): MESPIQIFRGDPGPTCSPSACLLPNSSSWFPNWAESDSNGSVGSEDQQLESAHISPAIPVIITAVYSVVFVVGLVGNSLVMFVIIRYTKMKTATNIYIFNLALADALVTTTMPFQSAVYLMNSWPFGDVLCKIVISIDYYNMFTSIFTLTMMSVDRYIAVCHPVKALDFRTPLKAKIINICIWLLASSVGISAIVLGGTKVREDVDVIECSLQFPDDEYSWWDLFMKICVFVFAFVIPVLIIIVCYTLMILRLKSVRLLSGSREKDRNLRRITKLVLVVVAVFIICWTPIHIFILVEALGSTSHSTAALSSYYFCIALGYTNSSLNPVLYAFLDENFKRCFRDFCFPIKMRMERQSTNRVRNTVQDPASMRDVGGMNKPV
Chain of Mu-type opioid receptor (Cavia porcellus) (P97266 whole entry): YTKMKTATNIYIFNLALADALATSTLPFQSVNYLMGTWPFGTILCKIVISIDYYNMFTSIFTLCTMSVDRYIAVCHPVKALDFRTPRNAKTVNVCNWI

| SMILES | Ratio [1] | Ke [2] [nM] | Ratio [3] | Ke [4] [nM] | Ratio [5] | Selectivity ratio [6] | Selectivity ratio [7] | Ke [8] [nM] | Ke [9] [µM] | other results |
| --- | --- | --- | --- | --- | --- | --- | --- | --- | --- | --- |
| CCO[C@@]12CCC(=O)C[C@@]13CCN(CC1CC1)[C@@H]2Cc1cccc(OC)c13 | inactive | 1130 | inactive | 2130 | 0.0014 | 98 | 52 | 21.7 |  |  |
| COc1cccc2c1[C@]13CCN(CC4CC4)[C@H](C2)[C@]1(OC)CCC(=O)C3 |  |  |  |  |  | 110 | 28 |  |  |  |
| CCCCOc1cccc2c1[C@]13CCN(CC4CC4)[C@H](C2)[C@]1(OC)CCC(=O)C3 |  | 811 |  |  |  |  |  | 21 | 2.05 |  |
| CO[C@@]12CCC(=O)C[C@@]13CCN(CC1CC1)[C@@H]2Cc1ccccc13 |  |  |  |  |  |  |  |  |  | Ratio [10]: 0.0008; Ratio [11]: 0.0004; Ratio [12]: 0.004 |
| CO[C@@]12CCC(=O)[C@@H]3Oc4cccc5c4C31CCN(CC1CC1)[C@@H]2C5 |  | 648 |  |  |  |  |  | 168 | 4.03 | Selectivity ratio [13]: 24 |
| CO[C@@]12CCC(=O)C[C@@]13CCN(CC1CC1)[C@@H]2Cc1cccc(OC(C)C)c13 |  | 2410 | inactive | 11300 |  | 105 | 22 | 108 |  |  |
| C=CCN1CC[C@]23CC(=O)CC[C@@]2(OCC)[C@H]1Cc1ccc(OC)c(OC)c13 |  | 6190 |  | 665 | 0.001 | 3.6 | 34 | 184 |  | Ratio [14]: 1 |
| C=CCN1CC[C@]23CC(=O)CC[C@@]2(OCC)[C@H]1Cc1cccc(OC)c13 | inactive | 2560 | inactive | 3740 | 0.0004 | 46 | 32 | 81 |  |  |
| C=CCN1CC[C@]23CC(=O)CC[C@@]2(OC)[C@H]1Cc1ccc(OC)c(OC)c13 | inactive | 3900 | inactive | 179 |  |  |  | 118 |  | Ratio [15]: inactive |
| CCO[C@@]12CCC(=O)C[C@@]13CCN(CC1CC1)[C@@H]2Cc1ccc(OC)c(OC)c13 |  | 5300 | inactive | 1540 | 0.0015 | 33 | 115 | 46 |  | Ratio [16]: inactive |
| C=CCN1CC[C@]23CC(=O)CC[C@@]2(OC)[C@H]1Cc1cccc(OC)c13 |  | 6040 |  |  |  |  |  | 230 | 6.45 |  |
| CO[C@@]12CCC(=O)C[C@@]13CCN(CC1CC1)[C@@H]2Cc1cccc(O)c13 |  |  |  |  |  |  |  |  |  | Ratio [10]: 0.0007; Ratio [17]: 0.001; Ratio [18]: inactive |
| COc1ccc2c(c1OC)[C@]13CCN(CC4CC4)[C@H](C2)[C@]1(OC)CCC(=O)C3 | inactive | 2100 | inactive |  |  |  |  | 120 | 0.744 | Ratio [19]: inactive |
